Measured values taken from ChEMBL document CHEMBL3046036, “Bioactivity of the fungal metabolite (8R,16R)-(-)-pyrenophorin on graminaceous plants” (J Agric Food Chem, 2005).
Activity calls are given as the source filed them. The calls are words filed in the database; no cut-off is given here.

Tests used:
Avena sativa [1] = assay: Inhibition of Avena sativa seed germination at 20 degC at 320 uM (reference value: 0%); type: functional
Avena sativa [2] = assay: Inhibition of Avena sativa seed germination at 20 degC at 200 uM (reference value: 0%); type: functional
Hordeum vulgare [3] = assay: Inhibition of Hordeum vulgare (barley) seed germination at 20 degC at 60 uM (reference value: 0%); type: functional
Avena sativa [4] = assay: Inhibition of Avena sativa seed germination at 20 degC at 10 to 50 uM (reference value: 0%); type: functional
Avena sativa [5] = assay: Inhibition of Avena sativa seed germination at 20 degC at 640 uM (reference value: 0%); type: functional
Avena sterilis [6] = assay: Inhibition of Avena sterilis seed germination at 20 degC at 60 uM (reference value: 0%); type: functional
Avena sterilis [7] = assay: Inhibition of Avena sterilis seed germination at 20 degC at 100 uM (reference value: 0%); type: functional
Avena fatua [8] = assay: Effect on chlorophyll content in Avena fatua assessed as chlorophyll dissipation rate at 20 degC and […] at 320 uM relative to control; type: ADME, organism-based; details: in vivo
Outline: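 Leaf sections were treated with 320 µM metabolite and incubated in the dark at 20 °C, with 16 tubes per treatment. Every 12 h, segments from one tube were split into four tubes and extracted in DMSO at 65 °C for 30 min. Extracts were read at A665, tissue was dried at 105 °C and weighed, and chlorophyll was expressed as A665 per g dry weight.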

Avena sterilis [9] = assay: Inhibition of Avena sterilis seed germination at 20 degC at 320 uM (reference value: 0%); type: functional
Avena sterilis [10] = assay: Inhibition of Avena sterilis root growth at 20 degC and 12 hr photoperiod at > 51 uM; type: functional, organism-based
Outline: (§1)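 Pregerminated seeds were exposed in tubes to aqueous metabolite and kept in a growth chamber at 20 °C with a 12-h photoperiod. Main root length was measured after 120 h.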

Avena sativa [11] = assay: Inhibition of Avena sativa seed germination at 20 degC at 70 uM (reference value: 0%); type: functional
Hordeum vulgare [12] = assay: Inhibition of Hordeum vulgare (barley) seed germination at 20 degC at 320 uM (reference value: 0%); type: functional
Avena sterilis [13] = assay: Inhibition of Avena sterilis seed germination at 20 degC at 90 uM (reference value: 0%); type: functional
Triticum aestivum [14] = assay: Inhibition of Triticum aestivum (wheat) root growth at 20 degC and 12 hr photoperiod at 31 to 50 uM; type: functional, organism-based
Avena fatua [15] = assay: Inhibition of Avena fatua seed germination at 20 degC at 80 uM (reference value: 0%); type: functional
Triticum aestivum [16] = assay: Inhibition of Triticum aestivum (wheat) seed germination at 20 degC at 10 to 50 uM (reference value: 0%); type: functional
Avena fatua [17] = assay: Inhibition of Avena fatua seed germination at 20 degC at 10 to 50 uM (reference value: 0%); type: functional
Avena sativa [18] = assay: Phytotoxicity against Avena sativa root growth at 20 degC and 12 hr photoperiod at 1000 uM; type: organism-based; details: in vivo
Avena fatua [19] = assay: Inhibition of Avena fatua root growth at 20 degC and 12 hr photoperiod at 31 to 50 uM; type: functional, organism-based; outline: as §1
Hordeum vulgare [20] = assay: Inhibition of Hordeum vulgare (barley) seed germination at 20 degC at 80 uM (reference value: 0%); type: functional
Avena fatua [21] = assay: Inhibition of Avena fatua seed germination at 20 degC at 200 uM (reference value: 0%); type: functional
Avena sterilis [22] = assay: Inhibition of Avena sterilis seed germination at 20 degC at 80 uM (reference value: 0%); type: functional
Avena sativa [23] = assay: Inhibition of Avena sativa seed germination at 20 degC at 100 uM (reference value: 0%); type: functional
Triticum aestivum [24] = assay: Inhibition of Triticum aestivum (wheat) seed germination at 20 degC at 70 uM (reference value: 0%); type: functional
Avena fatua [25] = assay: Phytotoxicity against Avena fatua root growth at 20 degC and 12 hr photoperiod at 1000 uM; type: organism-based; details: in vivo
Hordeum vulgare [26] = assay: Inhibition of Hordeum vulgare (barley) root growth at 20 degC and 12 hr photoperiod at 31 to 50 uM; type: functional, organism-based; outline: as §1
Avena sterilis [27] = assay: Inhibition of Avena sterilis seed germination at 20 degC at 70 uM (reference value: 0%); type: functional
Avena sterilis [28] = assay: Inhibition of Avena sterilis seed germination at 20 degC at 200 uM (reference value: 0%); type: functional
Triticum aestivum [29] = assay: Inhibition of Triticum aestivum (wheat) seed germination at 20 degC at 200 uM (reference value: 0%); type: functional
Avena sterilis [30] = assay: Inhibition of Avena sterilis seed germination at 20 degC at 10 to 50 uM (reference value: 0%); type: functional
Avena fatua [31] = assay: Inhibition of Avena fatua seed germination at 20 degC at 70 uM (reference value: 0%); type: functional
Avena fatua [32] = assay: Inhibition of Avena fatua seed germination at 20 degC at 320 uM (reference value: 0%); type: functional
Avena fatua [33] = assay: Enhancement of Avena fatua root growth at 20 degC and 12 hr photoperiod at 10 to 30 uM; type: functional, organism-based; outline: as §1
Hordeum vulgare [34] = assay: Inhibition of Hordeum vulgare (barley) root growth at 20 degC and 12 hr photoperiod at > 51 uM; type: functional, organism-based; outline: as §1
Hordeum vulgare [35] = assay: Enhancement of Hordeum vulgare (barley) root growth at 20 degC and 12 hr photoperiod at 10 to 30 uM; type: functional, organism-based; outline: as §1

For C[C@@H]1CCC(=O)/C=C/C(=O)O[C@H](C)CCC(=O)/C=C/C(=O)O1 [(8R,16R)-(-)-pyrenophorin], the inhibition at 320 µM (Avena sativa [1]) was 100%, the inhibition at 200 µM (Avena sativa [2]) was 95.6% and the inhibition at 60 µM (Hordeum vulgare [3]) was 10.1%. The “inhibition (INH)” value (Avena sativa [4]) was 0%, the inhibition at 640 µM (Avena sativa [5]) was 100% and the inhibition at 60 µM (Avena sterilis [6]) was 15%. It also gave an inhibition at 100 µM (Avena sterilis [7]) of 96.8%, a Ratio (Avena fatua [8]) of 1.4 and an inhibition at 320 µM (Avena sterilis [9]) of 100%. For the same molecule, the inhibition (Avena sterilis [10]) was “Active”, the inhibition at 70 µM (Avena sativa [11]) was 71.5% and the inhibition at 320 µM (Hordeum vulgare [12]) was 100%. The inhibition at 90 µM (Avena sterilis [13]) was 89.6%, the inhibition (Triticum aestivum [14]) was “inactive” and the inhibition at 80 µM (Avena fatua [15]) was 82%. For the same molecule, the “inhibition (INH)” value (Triticum aestivum [16]) was 0%, the “inhibition (INH)” value (Avena fatua [17]) was 0% and the Activity (Avena sativa [18]) was “Non-toxic”. The inhibition (Avena fatua [19]) was “inactive”, the inhibition at 80 µM (Hordeum vulgare [20]) was 87.7% and the inhibition at 200 µM (Avena fatua [21]) was 97.9%. It also gave an inhibition at 80 µM (Avena sterilis [22]) of 84.4%, an inhibition at 100 µM (Avena sativa [23]) of 93.5% and an inhibition at 70 µM (Triticum aestivum [24]) of 67.8%. For the same molecule, the Activity (Avena fatua [25]) was “Non-toxic”, the inhibition (Hordeum vulgare [26]) was “inactive” and the inhibition at 70 µM (Avena sterilis [27]) was 68.5%. For the same molecule, the inhibition at 200 µM (Avena sterilis [28]) was 100%, the inhibition at 200 µM (Triticum aestivum [29]) was 90.6% and the “inhibition (INH)” value (Avena sterilis [30]) was 0%. For the same molecule, the inhibition at 70 µM (Avena fatua [31]) was 69.9%, the inhibition at 320 µM (Avena fatua [32]) was 100% and the Activity (Avena fatua [33]) was “Active”. The inhibition (Hordeum vulgare [34]) was “Active” and the Activity (Hordeum vulgare [35]) was “Active”.
